# The source made the active and inactive calls. The calls are words filed in the database; no cut-off is given here.
# Tests used:
# [1] = Cytotoxicity against human MRC5 cells assessed as reduction of cell viability at 1 uM after 96 hrs by alamar blue assay; assay type: cell-based; conditions: read-out: INH
# Summary of the method: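 MRC-5 cells attached 24 h in 96-well plates, exposed to compound at 1 μM for 96 h. Viability by Alamar blue absorbance at 570 nm versus DMSO (0.5%) control.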
# [2] = Upregulation of RARbeta2 mRNA expression in human BE(2)-C cells transfected with full-length human cloned RARbeta2 expressing pMEP4 vector at 10 uM after 24 hrs by quantitative real time PCR analysis relative to control; assay type: functional, cell-based
# Summary of the method: (§1)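 RARβ-pMEP4 BE(2)-C cells attached 24 h in duplicate wells of 6-well plates, then exposed 24 h to compound (1 or 10 μM), 13-cis-retinoic acid (10 μM), AC261066 (10 nM) or DMSO (0.05%). Total RNA isolated, RARβ2 mRNA quantified by real-time PCR as fold change versus control.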
# [3] = Anticancer activity against human BE(2)-C cells transfected with full-length human cloned RARbeta2 expressing pMEP4 vector assessed as reduction of cell viability at 5 uM after 96 hrs by Alamar blue assay relative to compound treated pMEP4 empty vector cloned cells; assay type: functional
# Summary of the method: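 RARβ-pMEP4 and empty-vector BE(2)-C cells attached 24 h in 96-well plates, then exposed to ligand at 5 μM for 96 h. Alamar blue absorbance read at 570 nm. Viability of RARβ-transfected cells expressed relative to empty-vector cells. Mean ± SEM from at least three replicates.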
# SH-SY5Y [4] = experiment: Anticancer activity against retinoid-sensitive human SH-SY5Y cells assessed as reduction of cell viability at 20 uM after 96 hrs by alamar blue assay; assay type: functional
# Summary of the method: (§2)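 Alamar blue (resazurin) viability assay in SH-SY5Y or MDA-MB-231 cells grown in DMEM/L-glutamine/10% FCS, 37 °C, 5% CO2. After 24 h attachment in 6 replicate wells, cells were continuously exposed to serial dilutions for 96 h. Absorbance at 570 nm was read at 0 h and 5 h after reagent addition. Viability is % of matched 0.5% DMSO controls; mean ± SEM, three independent experiments.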
# MDA-MB-231 [5] = experiment: Anticancer activity against retinoid-resistant human MDA-MB-231 cells assessed as reduction of cell viability at 20 uM after 96 hrs by alamar blue assay; assay type: functional; conditions: MDA-MB-231, 96 h; summary of the method: as §2
# SH-SY5Y [6] = experiment: Anticancer activity against retinoid-sensitive human SH-SY5Y cells assessed as reduction of cell viability at 10 uM after 96 hrs by alamar blue assay; assay type: functional; summary of the method: as §2
# [7] = Anticancer activity against human BE(2)-C cells transfected with pMEP4 empty vector assessed as reduction of cell viability at 20 uM after 72 hrs by Alamar blue assay; assay type: functional
# Summary of the method: (§3)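 BE(2)-C neuroblastoma cells stably carrying RARβ cDNA in pMEP4 episomal vector, or empty pMEP4, in DMEM with L-glutamine and 10% FCS at 37 °C, 5% CO2. Cells attached 24 h in 96-well plates, then treated 72 h. Alamar blue absorbance at 570 nm, viability expressed as percentage of negative control.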
# [8] = Anticancer activity against human BE(2)-C cells transfected with full-length human cloned RARbeta2 expressing pMEP4 vector assessed as reduction of cell viability at 20 uM after 72 hrs by Alamar blue assay; assay type: functional; summary of the method: as §3
# [9] = Anticancer activity against human BE(2)-C cells transfected with full-length human cloned RARbeta2 expressing pMEP4 vector assessed as reduction of cell viability at 1 uM after 72 hrs by Alamar blue assay; assay type: functional; summary of the method: as §3
# SH-SY5Y [10] = experiment: Anticancer activity against retinoid-sensitive human SH-SY5Y cells assessed as reduction of cell viability at 0.1 uM after 96 hrs by alamar blue assay; assay type: functional; summary of the method: as §2
# [11] = Upregulation of RARbeta2 mRNA expression in human BE(2)-C cells transfected with full-length human cloned RARbeta2 expressing pMEP4 vector at 1 uM after 24 hrs by quantitative real time PCR analysis relative to control; assay type: functional, cell-based; summary of the method: as §1
# MDA-MB-231 [12] = experiment: Anticancer activity against retinoid-resistant human MDA-MB-231 cells assessed as reduction of cell viability at 1 uM after 96 hrs by alamar blue assay; assay type: functional; conditions: MDA-MB-231, 96 h; summary of the method: as §2
# [13] = Anticancer activity against human BE(2)-C cells transfected with pMEP4 empty vector assessed as reduction of cell viability at 1 uM after 72 hrs by Alamar blue assay; assay type: functional; summary of the method: as §3
# SH-SY5Y [14] = experiment: Anticancer activity against retinoid-sensitive human SH-SY5Y cells assessed as reduction of cell viability at 1 uM after 96 hrs by alamar blue assay; assay type: functional; summary of the method: as §2
# [15] = Anticancer activity against human BE(2)-C cells transfected with full-length human cloned RARbeta2 expressing pMEP4 vector assessed as reduction of cell viability at 10 uM after 72 hrs by Alamar blue assay; assay type: functional; summary of the method: as §3
# [16] = Anticancer activity against human BE(2)-C cells transfected with pMEP4 empty vector assessed as reduction of cell viability at 10 uM after 72 hrs by Alamar blue assay; assay type: functional; summary of the method: as §3
# SH-SY5Y [17] = experiment: Anticancer activity against retinoid-sensitive human SH-SY5Y cells assessed as cell viability at 0.01 to 100 uM after 96 hrs by alamar blue assay; assay type: functional, cell-based; summary of the method: as §2
# [18] = Upregulation of RARbeta2 mRNA expression in human BE(2)-C cells transfected with full-length human cloned RARbeta2 expressing pMEP4 vector at 10 nM after 24 hrs by quantitative real time PCR analysis relative to control; assay type: functional, cell-based; summary of the method: as §1
smiles,measurement,setting,value
CC1=C(/C=C/C(C)=C/C=C/C(C)=C\C(=O)O)C(C)(C)CCC1 [ISOTRETINOIN],"cytotoxicity at 96 h, 1 µM",[1],10%
same,fold change (FC),[2],9.3
Cc1nn(CC(C)C)c2sc(C(=O)Nc3nc4ccccc4[nH]3)cc12,inhibition at 5 µM,[3],20%
N[C@@H](Cc1ccccc1)C(=O)NCC(=O)Nc1nc2ccccc2s1,inhibition at 20 µM,SH-SY5Y [4],50%
same,inhibition at 20 µM,MDA-MB-231 [5],50%
same,inhibition at 10 µM,SH-SY5Y [6],13%
Cc1cc(C(=O)CSc2nnnn2C2CC2)c(C)n1C1CC1,inhibition at 5 µM,[3],20%
CCOc1ccc2nc(NC(=O)Cc3c[nH]c4ccccc34)sc2c1,inhibition at 20 µM,[7],29%
same,inhibition at 20 µM,[8],39%
O=C(Cc1c[nH]c2ccccc12)Nc1nc2ccccc2s1,"cytotoxicity at 96 h, 1 µM",[1],20%
same,inhibition at 1 µM,[9],50%
same,inhibition at 0.1 µM,SH-SY5Y [10],12%
same,fold change (FC),[11],2.1
same,inhibition at 1 µM,MDA-MB-231 [12],58%
same,inhibition at 1 µM,[13],38%
same,inhibition at 1 µM,SH-SY5Y [14],55%
Cn1cnnc1SCc1nnc(-c2ccc(Br)s2)o1,inhibition at 5 µM,[3],20%
Cc1cccc2sc(NC(=O)CNC(=O)Cc3ccccc3)nc12,inhibition at 5 µM,[3],20%
Cc1ccc(NC(=O)c2cc3c(C)nn(CC(C)C)c3s2)c(O)c1,inhibition at 5 µM,[3],20%
O=C(CCc1c[nH]c2ccccc12)Nc1nc2ccccc2s1,fold change (FC),[2],1.5
same,Activity,[15],53%
same,Activity,[16],38%
O=C(Nc1nc2ccccc2s1)C(=O)c1c[nH]c2ccccc12,Activity,SH-SY5Y [17],inactive
O=C(CCSc1ccccc1)Nc1ccc(-c2cn3ccsc3n2)cc1,inhibition at 5 µM,[3],20%
CCCCOCCOc1nc(-c2ccc(C(=O)O)c(F)c2)sc1C,fold change (FC),[18],2.7
CC1(C)Cc2cccc(OCc3nnc(-c4ccccc4)o3)c2O1,inhibition at 5 µM,[3],20%
Cc1nnc(SCc2nnc(-c3cccs3)o2)n1-c1ccccc1,inhibition at 5 µM,[3],20%
O=C(Cc1c[nH]c2ccccc12)Nc1nc2ccc(Cl)cc2s1,inhibition at 20 µM,[7],43%
same,inhibition at 20 µM,[8],48%
